NPY2 pot ag = human NPY-Y2 potentiation or agonism, primary screen. P49146. cells expressing NPY-Y2, potentiator/agonist read-out. activation, % at 3.6 µM. 0.45% of 220,000 active. AID 1359; in the data active = activation above about 27%;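 also: cells stimulated with NPY near EC25 plus isoproterenol at EC100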
Target sequence (P49146 whole entry, looked up): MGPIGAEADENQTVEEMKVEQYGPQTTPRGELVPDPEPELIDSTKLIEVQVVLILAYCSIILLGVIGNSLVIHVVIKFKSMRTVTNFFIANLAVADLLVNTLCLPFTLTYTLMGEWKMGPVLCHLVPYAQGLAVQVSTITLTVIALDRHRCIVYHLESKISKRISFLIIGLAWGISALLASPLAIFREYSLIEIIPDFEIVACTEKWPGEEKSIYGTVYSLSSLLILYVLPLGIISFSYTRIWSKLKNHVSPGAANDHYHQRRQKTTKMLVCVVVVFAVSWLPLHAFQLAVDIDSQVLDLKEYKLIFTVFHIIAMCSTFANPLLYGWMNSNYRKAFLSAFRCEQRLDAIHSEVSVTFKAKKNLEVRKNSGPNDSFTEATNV
NPY-Y2 antag = blocks the human neuropeptide Y Y2 receptor | P49146 | NPY-Y2 expressing cells, antagonist mode | inhibition, % at 2.7 µM | 0.99% of 140,000 active | AID 793; in the data active = inhibition above about 17%
NPY-Y1 PAM-ag = human NPY-Y1 potentiation or agonism, primary screen | NPY-Y1 expressing cells, potentiator/agonist activation | 0.37% of 220,000 active | activation, % at 3.6 µM | P25929 | AID 1304; in the data active = activation above about 33%, passing the limit was not always enough;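 also: cells stimulated with NPY at EC10 then isoproterenol at EC100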
RAM network inh = yeast RAM network inhibition; S. cerevisiae dse1pr::URA3 reporter, 5-FOA growth OD615, 2 d; analog-sensitive cbk1-as2 kinase mutant strain; inhibition, % at 50 µM; 1.8% of 190,000 active; AID 868;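 active = inhibition above a set limit, 3 SD over mean compound inhibition, cut at about 8.4% in these data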;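 also: inhibition rescues growth on 5-FOA so higher OD means more RAM inhibition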
Insulin prom inh = TRM-6 insulin promoter activity inhibition | TRM-6 cells, insulin promoter-eGFP reporter, imaging; reporter expression induced with tamoxifen | inhibition, % at 2 µM | 0.9% of 130,000 active | AID 1273;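 active = inhibition above the mean plus 3 SD, with well images judged a real hit on visual review, cut at about 60% in these data, passing the limit was not always enough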
NPY Y1 blocker = blocks the human neuropeptide Y Y1 receptor | inhibition, % at 3.6 µM | HEK293-CNG Y1 cells, membrane potential fluorescence; NPY at EC95, then isoproterenol | AID 1040 | P25929 | 1% of 200,000 active;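 active = inhibition above the campaign mean inhibition of all tested compounds plus 3 SD, cut at about 20% in these data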
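material = HEK293 cells with Y1 receptor plus CNG channel | also added = NPY 25 nM then isoproterenol 1 µM plus Ro 20-1724 25 µM | schedule = dye 3 h, compound 60 min room temperature, stimulation 45 min | measured by = membrane potential fluorescence | benchmarks = high control isoproterenol alone, low control NPY with isoproterenol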
NPY-Y2 pot conf = confirmation of human NPY-Y2 receptor potentiators or agonists; shares compounds with NPY2 pot ag; cell-based NPY-Y2 potentiator/agonist assay; activation, % at 3.6 µM; 20% of 450 active; in the data active = activation above about 33%
NPY-Y1 potentiator = potentiates or activates NPY-Y1, counter-screen for NPY-Y2 hits | shares compounds with NPY2 pot ag | Y1 HEK293-CNG cells, membrane potential fluorescence | activation, % at 3.6 µM | 20% of 450 active; in the data active = activation above about 45%;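 also: cells stimulated with submaximal NPY then isoproterenol with phosphodiesterase inhibitor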
NPY-Y1 ag 2 = activates human NPY-Y1, counter-screen for NPY-Y2 potentiators | HEK293 Y1-CNGC, membrane potential fluorescence, agonism | AID 1702 | shares compounds with NPY2 pot ag | 37% of 450 active | activation, % at 3.6 µM;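 active = activation above the mean of DMSO-only control wells plus 3 SD, cut at about 18% in these data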;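 also: cells stimulated with 1 µM isoproterenol plus the PDE inhibitor Ro 20-1724; Y1 agonists lower the membrane potential dye signal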
CNGC inh = counter-screen for NPY-Y2 potentiators: inhibitors of CNG channel activity; shares compounds with NPY2 pot ag; HEK293-CNG parental, isoproterenol cAMP, membrane potential fluorescence; inhibition, % at 3.6 µM; 32% of 450 active; AID 1703;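 active = inhibition above the control-well mean plus 3 SD of those wells, cut at about 22% in these data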
NPY-Y2 ag 2 = activates human NPY-Y2 receptor in potentiator counter-screen | HEK293 Y2/CNGC cells, membrane potential fluorescence, agonist mode | AID 1710 | shares compounds with NPY2 pot ag | activation, % at 3.6 µM | 56% of 450 active;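 active = activation above the mean of solvent-only control wells plus 3 SD, cut at about 10% in these data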;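 also: cells stimulated by isoproterenol with no NPY added so direct agonism is tested; agonism lowers probe fluorescence through less cAMP and CNG channel opening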
A number is an active result; . = inactive; / = not tested or not shown. Rows were chosen to be rich in hits. Some 3.8% of all compounds tested hit in one or more screens of this group.

SMILES	NPY2 pot ag	NPY-Y2 antag	NPY-Y1 PAM-ag	RAM network inh	Insulin prom inh	NPY Y1 blocker	NPY-Y2 pot conf	NPY-Y1 potentiator	NPY-Y1 ag 2	CNGC inh	NPY-Y2 ag 2
C=CCC1(Cl)C(=O)C(Cl)=C(N2CCN(C)CC2)C1(OC)OC (stereo not given)	.	/	.	/	/	/	/	/	/	/	/
COCCNC(=O)CN1C(=O)CSc2cc(S(=O)(=O)N3CCCCCC3)ccc21	97.2	.	.	/	/	.	.	.	.	.	.
Cc1nn(-c2ccccc2)nc1C(=O)c1c(C)[nH]n(-c2ccccc2)c1=O	65	/	.	/	/	/	.	.	.	.	.
Fc1ccc(Nc2nc(-c3cccnc3)cs2)cc1	33.7	/	.	.	.	.	34.8	58.1	58.6	43.1	43.4
COc1ccc(CC(=O)OCC(=O)NC(=O)NC23CC4CC(CC(C4)C2)C3)cc1	.	.	.	.	.	.	/	/	/	/	/
O=C(CSc1ncn[nH]1)CSc1ncn[nH]1	.	/	.	.	.	.	/	/	/	/	/
O=C(Nc1ccccc1)OC1CCC2CC1CCC2OC(=O)Nc1ccccc1 (stereo not given)	30.8	.	.	.	.	.	51.1	71.5	54.8	38.1	66.5
CCc1cccc(C)c1NC(=O)C1CC=CCC1C(=O)O (stereo not given)	.	/	.	.	.	.	/	/	/	/	/
CCCOc1ccc(CCC(=O)N/N=C/c2ccco2)cc1	100	/	.	/	/	/	.	.	.	.	.
CCC(CC)COC(=O)C(C#N)c1nc2ccccc2nc1N1CCN(CC)CC1 (stereo not given)	31	.	.	.	.	.	52	57	33	46	64
CC(C)C[C@H](NC(=O)c1nc[nH]c1C(=O)NC1CCN(C(=O)OC(C)(C)C)CC1)C(=O)OCc1ccccc1	44	/	.	.	/	.	.	46	20	22	21
C=CCc1c(C)[nH]c2ccc(C)cc2c1=O	.	.	.	.	.	.	/	/	/	/	/
COc1ccc(CNC(=O)c2ccc(C(C)(C)C)cc2)cc1	.	/	.	.	/	.	/	/	/	/	/
COc1ccc(C2CC(c3ccc4ccccc4c3)=NN2C(=O)CN2CCC(C(N)=O)CC2)cc1 (stereo not given)	.	/	.	.	/	.	/	/	/	/	/
CCCCOc1ccc(/C=C/C(=O)Nc2ccc([N+](=O)[O-])cc2C)cc1	.	.	.	.	/	.	/	/	/	/	/
Cn1c(=O)c2c(nc(CN3CCc4ccccc4C3)n2CCCO)n(C)c1=O	.	/	.	.	.	.	/	/	/	/	/
CN(C)C=Nc1ncc2c3ccccc3n(CCN(C)C)c2c1C#N	101	.	.	.	.	.	.	.	.	.	.
S=C(Nc1ccc(Nc2ccccc2)cc1)Nc1ccccn1	33	/	.	.	.	.	.	.	.	.	14
CN(CC(=O)Nc1ccc(N2CCOCC2)cc1)Cc1c(O)ccc2ccccc12	.	/	.	.	.	.	/	/	/	/	/
Cc1onc(-c2ccccc2)c1C(=O)Nc1ccc(S(=O)(=O)N2CCCCC2)cc1	.	.	.	.	/	.	/	/	/	/	/
N#CC(C#N)=C(Nc1ccc(F)cc1)SCc1cccc(F)c1	37	.	.	.	.	.	.	.	.	.	.
NC(=O)c1c(-c2ccc(Cl)cc2Cl)csc1NC(=O)Cc1ccccc1	32.0	.	.	.	.	.	.	.	.	.	.
Oc1ccc(-c2n[nH]c(C(F)(F)F)c2-c2ccccc2)c(O)c1	52.6	/	.	.	/	.	.	.	.	.	14.9
COC(=O)c1cc(=O)n(Cc2ccco2)c(=Nc2ccc(F)c(Cl)c2)s1	.	.	.	.	/	.	/	/	/	/	/
COC(=O)CCSc1cc(NCCOC(C)=O)c([N+](=O)[O-])c2nonc12	42.8	.	.	.	.	.	.	.	.	.	.

Screening data as filed in PubChem.
